Converted amounts (≈) assume the structure as drawn. The source made the active and inactive calls. The rule behind the calls is not given here.
How the values were obtained:
[1] = biological target: T1, Non-receptor tyrosine-protein kinase TYK2 (Homo sapiens, UniProt P29597); assay: Inhibition of fluorescein-labeled kinase tracer binding to His-TVMV-fused TYK2 JH2 domain (575 to 869 residues) (unknown origin) measured after 90 mins by HTRF assay
[2] = biological target: T1, Non-receptor tyrosine-protein kinase TYK2; assay: Inhibition of TYK2 JH2 domain in IFNalpha/IL23-stimulated human Kit225 cells by luciferase reporter assay
[3] = biological target: T1, Non-receptor tyrosine-protein kinase TYK2; assay: Inhibition of TYK2 JH2 domain in human whole blood assessed as decrease in IFNalpha/IL2-induced STAT phosphorylation preincubated for 1 hr followed by IFNalpha/IL2 stimulation and measured after 15 mins by fluorescence assay; format: tissue-based
[4] = Stability in human liver microsomes assessed as parent compound remaining; format: ADME, Microsome
Summary of the method: (§1)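 Compound was incubated 10 min with human, rat or mouse liver microsomes. Parent remaining is reported as percent.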

[5] = Stability in mouse liver microsomes assessed as parent compound remaining; format: ADME, Microsome; summary of the method: as §1
[6] = Stability in rat liver microsomes assessed as parent compound remaining; format: ADME, Microsome; summary of the method: as §1
[7] = Permeability of the compound in human Caco2 cells; format: ADME, cell-based; conditions: Caco-2, read-out: permeability
[8] = Aqueous solubility of the compound at pH 1; format: physicochemical; conditions: buffer
[9] = Aqueous solubility of the compound at pH 6.5; format: physicochemical; conditions: buffer
[10] = AUC (0 to 24 hrs) in rat at 10 mg/kg, po; format: ADME, organism-based; parameters: time < 24 hr, dose 10 mg/kg, route oral; conditions: in vivo
Summary of the method: (§2)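 Oral PK in the listed species. Vehicle 5:5:90 TPGS/EtOH/PEG300. An IV arm was dosed at 2 mg/kg.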

[11] = Oral bioavailability in cynomolgus monkey at 10 mg/kg; format: ADME, organism-based, Macaca fascicularis; conditions: in vivo; summary of the method: as §2
[12] = Cmax in mouse at 10 mg/kg, po; format: ADME, organism-based; parameters: dose 10 mg/kg, route oral; conditions: in vivo; summary of the method: as §2
[13] = Oral bioavailability in dog at 10 mg/kg; format: ADME, organism-based, Canis lupus familiaris; conditions: in vivo; summary of the method: as §2
[14] = test system: Rattus norvegicus; assay: Antiarthritic activity in incomplete Freund's adjuvant-induced Lewis rat arthritis model assessed as reduction in paw volume at 5 to 10 mg/kg, po bid for 20 days by plethysmometric method; format: functional, organism-based
Summary of the method: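 Rat adjuvant arthritis. Adjuvant was given on day zero. Compound was dosed twice daily from day 0 to day 20 in 5:5:90 TPGS/EtOH/PEG300. Paw volume was measured periodically.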

[15] = AUC (0 to 24 hrs) in mouse at 10 mg/kg, po; format: ADME, organism-based; parameters: time < 24 hr, dose 10 mg/kg, route oral; conditions: in vivo; summary of the method: as §2
[16] = Clearance in mouse at 2 mg/kg, iv; conditions: in vivo
[17] = test system: Rattus norvegicus; assay: Inhibition of IL12/IL18-induced IFNgamma production in po dosed Lewis rat pretreated for 1 hr followed by IL12 stimulation for 1 hr and subsequent IL18 addition and measured after 3 hrs by ELISA; format: functional, organism-based
Summary of the method: (§3)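 Rats were dosed in 5:5:90 TPGS/EtOH/PEG300, challenged with IL-12 1 h later and with IL-18 a further hour later. Plasma was collected 5 h after dosing for IFNγ levels. Inhibition is relative to vehicle.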

[18] = Cmax in dog at 10 mg/kg, po; format: ADME, organism-based, Canis lupus familiaris; parameters: dose 10 mg/kg, route oral; conditions: in vivo; summary of the method: as §2
[19] = AUC (0 to 24 hrs) in dog at 10 mg/kg, po; format: ADME, organism-based, Canis lupus familiaris; parameters: time < 24 hr, dose 10 mg/kg, route oral; conditions: in vivo; summary of the method: as §2
[20] = Clearance in cynomolgus monkey at 10 mg/kg, po; format: ADME, organism-based, Macaca fascicularis; conditions: in vivo; summary of the method: as §2
[21] = Oral bioavailability in mouse at 10 mg/kg; format: ADME, organism-based; conditions: in vivo; summary of the method: as §2
[22] = Oral bioavailability in rat at 10 mg/kg; format: ADME, organism-based; conditions: in vivo; summary of the method: as §2
[23] = Clearance in rat at 10 mg/kg, po; format: ADME, organism-based; conditions: in vivo; summary of the method: as §2
[24] = Cmax in rat at 10 mg/kg, po; format: ADME, organism-based; parameters: dose 10 mg/kg, route oral; conditions: in vivo; summary of the method: as §2
[25] = test system: Rattus norvegicus; assay: Inhibition of IL12/IL18-induced IFNgamma production in Lewis rat at 1 mg/kg, po pretreated for 1 hr followed by IL12 stimulation for 1 hr and subsequent IL18 addition and measured after 3 hrs by ELISA relative to control; format: functional; summary of the method: as §3
[26] = AUC (0 to 24 hrs) in cynomolgus monkey at 10 mg/kg, po; format: ADME, organism-based, Macaca fascicularis; parameters: time < 24 hr, dose 10 mg/kg, route oral; conditions: in vivo; summary of the method: as §2
[27] = Clearance in dog at 10 mg/kg, po; format: ADME, organism-based, Canis lupus familiaris; conditions: in vivo; summary of the method: as §2
[28] = test system: Rattus norvegicus; assay: Inhibition of IL12/IL18-induced IFNgamma production in Lewis rat at 10 mg/kg, po pretreated for 1 hr followed by IL12 stimulation for 1 hr and subsequent IL18 addition and measured after 3 hrs by ELISA relative to control; format: functional; summary of the method: as §3
[29] = Cmax in cynomolgus monkey at 10 mg/kg, po; format: ADME, organism-based, Macaca fascicularis; parameters: dose 10 mg/kg, route oral; conditions: in vivo; summary of the method: as §2

T1 sequence (P29597 whole entry, the tested form may be a part): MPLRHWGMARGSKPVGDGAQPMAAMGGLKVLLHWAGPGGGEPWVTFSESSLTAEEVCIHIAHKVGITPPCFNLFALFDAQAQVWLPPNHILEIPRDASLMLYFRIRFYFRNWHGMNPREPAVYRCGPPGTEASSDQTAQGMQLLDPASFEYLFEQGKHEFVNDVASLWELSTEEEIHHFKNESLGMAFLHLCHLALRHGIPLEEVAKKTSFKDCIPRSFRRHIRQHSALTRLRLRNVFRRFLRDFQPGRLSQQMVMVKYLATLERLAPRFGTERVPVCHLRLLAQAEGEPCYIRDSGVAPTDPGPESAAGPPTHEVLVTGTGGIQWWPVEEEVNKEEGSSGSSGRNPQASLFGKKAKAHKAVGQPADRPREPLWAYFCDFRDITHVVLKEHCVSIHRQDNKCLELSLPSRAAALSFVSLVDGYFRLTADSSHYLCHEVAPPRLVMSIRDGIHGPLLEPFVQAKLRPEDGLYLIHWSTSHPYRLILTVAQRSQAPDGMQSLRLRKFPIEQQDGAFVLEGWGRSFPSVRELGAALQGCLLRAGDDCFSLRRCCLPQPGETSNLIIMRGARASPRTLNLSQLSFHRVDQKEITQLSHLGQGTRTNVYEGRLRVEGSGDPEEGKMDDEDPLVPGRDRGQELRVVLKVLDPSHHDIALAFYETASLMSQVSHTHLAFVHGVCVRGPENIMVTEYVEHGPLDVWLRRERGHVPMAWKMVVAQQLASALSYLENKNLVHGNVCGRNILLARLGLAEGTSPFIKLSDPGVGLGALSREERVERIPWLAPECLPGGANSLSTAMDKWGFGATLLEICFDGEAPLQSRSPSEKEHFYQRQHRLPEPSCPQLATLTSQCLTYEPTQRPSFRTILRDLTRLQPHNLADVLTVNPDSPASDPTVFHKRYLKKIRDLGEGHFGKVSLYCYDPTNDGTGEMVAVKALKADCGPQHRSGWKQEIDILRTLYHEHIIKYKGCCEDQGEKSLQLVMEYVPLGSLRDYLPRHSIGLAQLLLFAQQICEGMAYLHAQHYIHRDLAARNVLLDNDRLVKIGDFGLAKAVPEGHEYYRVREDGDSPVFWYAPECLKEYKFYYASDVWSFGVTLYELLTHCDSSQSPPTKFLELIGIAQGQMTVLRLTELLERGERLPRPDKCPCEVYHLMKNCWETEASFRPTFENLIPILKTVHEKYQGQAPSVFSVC

Row | Ki [1] [nM] | IC50 [2] [nM] | IC50 [3] | Compound | other results
1 | 0.018 | 41 | 63 nM | CNc1cc(Nc2cccn(-c3ccc(C)nn3)c2=O)nn2c(C(=O)N[C@@H]3C[C@@H]3F)cnc12 | 
2 | 0.29 | 84 | 285 nM | CNc1cc(Nc2cccn(-c3ccccn3)c2=O)nn2c(C(=O)NCC(C)(C)CO)cnc12 | 
3 | 0.74 | 614 | Nd(Insoluble) | CNc1cc(Nc2cccn(C)c2=O)nn2c(C(=O)NC3CC3)cnc12 | Stability [4]: 56%; Stability [5]: 10%; Stability [6]: 63%
4 | 0.15 | 99 | 236 nM | CNc1cc(Nc2cccn(-c3ccc(F)cn3)c2=O)nn2c(C(=O)NC3CC3)cnc12 | 
5 | 0.48 | 135 | 340 nM | CNc1cc(Nc2cccn(-c3cc(C)n(C)n3)c2=O)nn2c(C(=O)NC3CC3)cnc12 | Papp [7]: 14.2 ×10⁻⁶ cm/s
6 | 0.29 | 148 | 346 nM | CNc1cc(Nc2cccn(-c3ccncc3)c2=O)nn2c(C(=O)NC3CC3)cnc12 | Papp [7]: 3.8 ×10⁻⁶ cm/s
7 | 0.34 | 94 | 382 to 398 nM | CNc1cc(Nc2cccn(-c3ccccn3)c2=O)nn2c(C(=O)NC3CC3)cnc12 | Papp [7]: 16.9 ×10⁻⁶ cm/s
8 | 0.091 | 147 | 247 nM | CNc1cc(Nc2cccn(-c3ccc(C)nn3)c2=O)nn2c(C(=O)NC3CC3)cnc12 | 
9 | 0.015 | 22 | 90 nM | CNc1cc(Nc2cccn(-c3cc(C)n(C)n3)c2=O)nn2c(C(=O)N[C@@H]3C[C@@H]3F)cnc12 | 
10 | 0.38 | 235 | 464 nM | CNc1cc(Nc2cccn(-c3ncc(F)cn3)c2=O)nn2c(C(=O)NC3CC3)cnc12 | 
11 | 0.12 | 61 | 313 nM | CNc1cc(Nc2cccn(-c3ncccc3F)c2=O)nn2c(C(=O)NC3CC3)cnc12 | Papp [7]: 5.9 ×10⁻⁶ cm/s
12 | 0.33 | 131 | 817 nM | CNc1cc(Nc2cccn(C3CC3)c2=O)nn2c(C(=O)NC3CC3)cnc12 | Stability [4]: 88%; Stability [5]: 39%; Stability [6]: 71%
13 | 0.024 | 12 | 136 nM | CNc1cc(Nc2cccn(-c3cccc(F)n3)c2=O)nn2c(C(=O)N[C@@H]3C[C@@H]3F)cnc12 | 
14 | 0.2 | 90 | 268 nM | CNc1cc(Nc2cccn(-c3ccc(C#N)cc3)c2=O)nn2c(C(=O)NC3CC3)cnc12 | Stability [4]: 92%; Stability [5]: 71%; solubility [8]: 2 µg/mL (≈ 4.54 µM); solubility [9]: < 1 µg/mL; Stability [6]: 77%
15 |  |  |  | CNc1cc(Nc2cccn(-c3ccccn3)c2=O)nn2c(C(=O)N[C@@H]3C[C@@H]3F)cnc12 | AUC(0-t) at 24 h [10]: 57 µM·h; bioavailability [11]: 46%; Cmax [12]: 15 µM; bioavailability [13]: 50%; Activity [14]: Active; AUC(0-t) at 24 h [15]: 19 µM·h; clearance [16]: 16 mL/min/kg; inhibition [17]: Dose-dependent effect; Cmax [18]: 0.93 µM; AUC(0-t) at 24 h [19]: 8 µM·h; CL/F [20]: 17 mL/min/kg; bioavailability [21]: 86%; bioavailability [22]: 114%; CL/F [23]: 7.8 mL/min/kg; Cmax [24]: 9.4 µM; inhibition in vivo at 1 mg/kg [25]: 45%; AUC(0-t) at 24 h [26]: 11 µM·h; CL/F [27]: 25 mL/min/kg; inhibition in vivo at 10 mg/kg [28]: 77%; Cmax [29]: 1.8 µM
16 | 0.13 | 153 | 750 nM | CNc1cc(Nc2cccn(-c3ccccn3)c2=O)nn2c(C(=O)NC(C)C)cnc12 | 
17 | 0.26 | 60 | 384 nM | CNc1cc(Nc2cccn(-c3ccccn3)c2=O)nn2c(C(=O)NC3CCC3)cnc12 | 
18 | 0.035 | 26 | 85 nM | CNc1cc(Nc2cccn(-c3ccc(F)cn3)c2=O)nn2c(C(=O)N[C@@H]3C[C@@H]3F)cnc12 | 
19 | 0.22 | 70 | 371 nM | CNc1cc(Nc2cccn(-c3cccc(F)n3)c2=O)nn2c(C(=O)NC3CC3)cnc12 | 
20 | 0.07 | 111 | 811 nM | CNc1cc(Nc2cccn(-c3ccc(C(C)(C)O)cc3)c2=O)nn2c(C(=O)NC3CC3)cnc12 | 

From ChEMBL document CHEMBL4400582, “Identification of Imidazo[1,2-b]pyridazine Derivatives as Potent, Selective, and Orally Active Tyk2 JH2 Inhibitors” (ACS Med Chem Lett, 2019)
